pEC50, pKi: −log10 of the molar value.
Legend:
[1] = biological target: Muscarinic acetylcholine receptor M3 (Homo sapiens, UniProt P20309); experiment: Displacement of [3H]-N-methyl-scopolamine from human muscarinic M3 receptor after 6 hrs by cell based assay
Outline: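 Human M3 receptor-expressing cell membranes incubated up to 6 h at 37 °C with 1 nM [3H]N-methyl-scopolamine and serial dilutions of compound. Buffer 10 mM Hepes, 100 mM NaCl, 10 mM MgCl2, pH 7.4 at 37 °C. IC50 from displacement converted to Ki by Cheng–Prusoff.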

[2] = biological target: T1, Beta-2 adrenergic receptor (Homo sapiens, UniProt P07550); experiment: Agonist activity at human beta2-adrenoceptor expressed in HEK cells assessed as increase of cAMP level after 10 mins by radioimmunoassay; type: functional, cell-based, HEK293
[3] = biological target: T1, Beta-2 adrenergic receptor; experiment: Displacement of [3H]-dihydroalprenolol from human beta2-adrenoceptor expressed in HEK cells after 4 hrs; type: cell-based, HEK293

T1 sequence (P07550 whole entry): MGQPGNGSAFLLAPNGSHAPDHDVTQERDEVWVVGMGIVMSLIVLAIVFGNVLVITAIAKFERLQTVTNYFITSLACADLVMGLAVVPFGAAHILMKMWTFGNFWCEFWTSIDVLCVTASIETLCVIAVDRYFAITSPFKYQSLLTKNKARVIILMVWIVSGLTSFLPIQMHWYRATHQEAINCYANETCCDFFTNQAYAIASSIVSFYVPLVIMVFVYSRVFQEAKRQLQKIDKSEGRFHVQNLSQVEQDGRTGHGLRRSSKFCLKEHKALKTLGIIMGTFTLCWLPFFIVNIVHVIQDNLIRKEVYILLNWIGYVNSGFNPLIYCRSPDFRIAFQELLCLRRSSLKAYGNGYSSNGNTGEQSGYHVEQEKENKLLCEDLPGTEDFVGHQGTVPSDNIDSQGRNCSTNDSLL
Chain of Muscarinic acetylcholine receptor M3 (P20309 whole entry): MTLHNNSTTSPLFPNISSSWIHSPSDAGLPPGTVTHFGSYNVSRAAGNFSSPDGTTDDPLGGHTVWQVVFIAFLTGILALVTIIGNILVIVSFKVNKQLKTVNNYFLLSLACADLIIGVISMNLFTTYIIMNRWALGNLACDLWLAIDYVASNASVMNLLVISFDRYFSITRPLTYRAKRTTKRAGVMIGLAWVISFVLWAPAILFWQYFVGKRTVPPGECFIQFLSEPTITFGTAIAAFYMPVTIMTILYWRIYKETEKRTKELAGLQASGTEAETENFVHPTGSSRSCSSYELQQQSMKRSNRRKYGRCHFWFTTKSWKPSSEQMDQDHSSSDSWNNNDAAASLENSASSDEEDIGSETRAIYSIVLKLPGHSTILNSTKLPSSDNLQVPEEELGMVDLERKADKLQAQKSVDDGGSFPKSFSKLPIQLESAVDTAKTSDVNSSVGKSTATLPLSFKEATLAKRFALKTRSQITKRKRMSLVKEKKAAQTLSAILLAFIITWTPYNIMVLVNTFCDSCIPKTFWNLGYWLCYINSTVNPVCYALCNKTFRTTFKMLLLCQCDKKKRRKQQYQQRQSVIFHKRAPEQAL

SMILES | pKi [1] | pEC50 [2] | pKi [3]
O=C(Nc1ccccc1-c1ccccc1)OC1CCN(CCCCCCCCCNC[C@H](O)c2ccc(O)c(CO)c2)CC1 | 9.85 | 7.85 | 7.21
O=C(Nc1ccccc1-c1ccccc1)NC1CCN(CCCCCCCCCNCC(O)c2ccc(O)c3[nH]c(=O)ccc23)CC1 (stereo not given) | 8.12 | 8.08 | 6.94
CCN1CCC(OC(=O)Nc2ccccc2-c2ccccc2)CC1 | 7.26 |  | 
NCCN1CCC(OC(=O)Nc2ccccc2-c2ccccc2)CC1 | 7.30 |  | 
CCCCCCN1CCC(OC(=O)Nc2ccccc2-c2ccccc2)CC1 | 8.32 |  | 
CCCCCCCCCCN1CCC(OC(=O)Nc2ccccc2-c2ccccc2)CC1 | 7.60 |  | 
CCCCCCCCN1CCC(OC(=O)Nc2ccccc2-c2ccccc2)CC1 | 8.15 |  | 
NCCCCCCCCCCCN1CCC(OC(=O)Nc2ccccc2-c2ccccc2)CC1 | 8.60 |  | 
NCCCCN1CCC(OC(=O)Nc2ccccc2-c2ccccc2)CC1 | 7.08 |  | 
NCCCCCCCN1CCC(OC(=O)Nc2ccccc2-c2ccccc2)CC1 | 9.28 |  | 
NCCCCCCCCCCCCN1CCC(OC(=O)Nc2ccccc2-c2ccccc2)CC1 | 8.59 |  | 
CCCCN1CCC(OC(=O)Nc2ccccc2-c2ccccc2)CC1 | 7.77 |  | 
O=C(Nc1ccccc1-c1ccccc1)OC1CCN(CCCCCCCCNC[C@H](O)c2ccc(O)c3[nH]c(=O)ccc23)CC1 | 9.49 | 9.49 | 8.47
CCCCCN1CCC(OC(=O)Nc2ccccc2-c2ccccc2)CC1 | 7.85 |  | 
CN1CCC(OC(=O)Nc2ccccc2-c2ccccc2)CC1 | 7.66 |  | 
C[N+]1(CCCCCCCCCNC[C@H](O)c2ccc(O)c3[nH]c(=O)ccc23)[C@@H]2C[C@H](OC(=O)C(O)(c3cccs3)c3cccs3)C[C@@H]1[C@H]1O[C@H]12 (stereo not given in full) | 8.34 | 9.05 | 7.44
CCCCCCCCCN1CCC(OC(=O)Nc2ccccc2-c2ccccc2)CC1 | 8.02 |  | 
O=CNc1cc([C@@H](O)CNCCCCCCCCCN2CCC(OC(=O)Nc3ccccc3-c3ccccc3)CC2)ccc1O | 9.85 | 8.59 | 7.68
O=C(Nc1ccccc1-c1ccccc1)O[C@H]1C[N+]2(CCCCCCCCCNCC(O)c3ccc(O)c4[nH]c(=O)ccc34)CCC1CC2 (stereo not given in full) | 6.85 | 8.05 | 6.91
CCCN1CCC(OC(=O)Nc2ccccc2-c2ccccc2)CC1 | 7.11 |  | 
NCCCCCN1CCC(OC(=O)Nc2ccccc2-c2ccccc2)CC1 | 7.01 |  | 
NCCCCCCCCCN1CCC(OC(=O)Nc2ccccc2-c2ccccc2)CC1 | 9.12 |  | 

Continued, values first:

pKi [1] | pEC50 [2] | pKi [3] | SMILES
7.34 |  |  | O=C(Nc1ccccc1-c1ccccc1)OC1CCNCC1
8.29 |  |  | CCCCCCCN1CCC(OC(=O)Nc2ccccc2-c2ccccc2)CC1
7.32 |  |  | CCCCCCCCCCCN1CCC(OC(=O)Nc2ccccc2-c2ccccc2)CC1
8.80 |  |  | NCCCCCCCCCCN1CCC(OC(=O)Nc2ccccc2-c2ccccc2)CC1
9.13 | 8.96 | 8.00 | O=C(Nc1ccccc1-c1ccccc1)OC1CCN(CCCCCCCNC[C@H](O)c2ccc(O)c3[nH]c(=O)ccc23)CC1
7.72 |  |  | NCCCCCCN1CCC(OC(=O)Nc2ccccc2-c2ccccc2)CC1
7.17 |  |  | NCCCN1CCC(OC(=O)Nc2ccccc2-c2ccccc2)CC1
7.55 | 8.89 | 7.72 | O=C(Nc1ccccc1-c1ccccc1)OC1CCN(CCCNC[C@H](O)c2ccc(O)c3[nH]c(=O)ccc23)CC1
8.74 |  |  | NCCCCCCCCN1CCC(OC(=O)Nc2ccccc2-c2ccccc2)CC1
7.49 | 8.48 | 7.22 | NC(=O)C(c1ccccc1)(c1ccccc1)[C@@H]1CCN(CCCCCCCCCNCC(O)c2ccc(O)c3[nH]c(=O)ccc23)C1 (stereo not given in full)

From ChEMBL document CHEMBL1681687, “Discovery of muscarinic acetylcholine receptor antagonist and beta 2 adrenoceptor agonist (MABA) dual pharmacology molecules” (Bioorg Med Chem Lett, 2011)
